Screening data (PubChem BioAssay)
M1 ag = activates the M1 muscarinic receptor. CHO-M1 cells, Fluo-4 calcium fluorescence, agonist mode; stronger effect = higher value. B-score at 10 µM. 64,000 compounds, 3% hits. AID 626;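 active = fluorescence rise, raw or as B-score row- and column-corrected plate score, outside the 99.7% band of its plate's samples, either direction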
S1P1 ag-PAM = agonists and agonism potentiators of human S1P1 receptor | activation, % at 9.5 µM | AID 449 | P21453 | S1P1 CRE-bla cells, forskolin, beta-lactamase FRET, potentiator mode; S1P1 agonist co-added at EC20, 2 nM; 100% = saturating reference agonist, 0% = basal | 56,000 compounds, 0.57% hits;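 active = activation above a cutoff set at the mean activation of all tested compounds plus 3 SD, cut at about 54% in these data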;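 note: forskolin at 4 µM as EC80 and the EC20 agonist is SEW2871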
M1 antag = blocks the rat M1 muscarinic receptor response to acetylcholine; P08482; CHO-M1 cells, Fluo-4 calcium, ACh EC80 antagonist mode; stronger effect = lower value; B-score at 10 µM; 64,000 compounds, 3.4% hits; AID 628;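 active = calcium fluorescence response, raw or row-and-column corrected B-score, differing from the plate sample mean either way at a set confidence level, mostly lower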
D1 mod = allosteric modulators of human D1 dopamine receptor; 58,000 compounds, 5.9% hits; B-score at 10 µM; P21728; HEK293 D1, CRE-luciferase, dopamine EC30 potentiation; actives deviate in either direction;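 active = luminescence count or its row- and column-corrected plate score outside the 99.7% band of the plate's sample wells, on either side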
S1P3 ag = activates the human S1P3 receptor; 60,000 compounds, 0.1% hits; AID 373; S1P3 NFAT-BLA reporter cells, agonism, FRET ratio; relative to 1 µM S1P, basal subtracted; activation, % at 4.5 µM; Q99500;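 active = activation above the screen-wide mean plus 3 SD, cut at about 4.5% in these data, passing the limit was not always enough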
Target sequence (Q99500 whole entry, looked up): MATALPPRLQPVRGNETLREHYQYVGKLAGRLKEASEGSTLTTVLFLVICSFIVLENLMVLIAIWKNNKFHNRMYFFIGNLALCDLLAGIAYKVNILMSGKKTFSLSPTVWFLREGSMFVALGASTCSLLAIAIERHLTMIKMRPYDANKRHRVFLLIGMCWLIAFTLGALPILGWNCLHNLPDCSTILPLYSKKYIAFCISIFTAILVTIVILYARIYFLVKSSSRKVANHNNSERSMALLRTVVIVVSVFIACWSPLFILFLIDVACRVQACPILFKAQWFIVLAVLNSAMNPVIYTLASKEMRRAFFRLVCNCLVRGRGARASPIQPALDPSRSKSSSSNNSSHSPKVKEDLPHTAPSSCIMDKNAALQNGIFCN
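Material: Human S1P3 NFAT-BLA reporter CHO cells | Incubation: Overnight plating, 4 h compound 37 °C, 2 h substrate RT | Signal: FRET β-lactamase substrate fluorescence, excitation 405 nm, 460/535 nm emission ratio, background-subtracted | Compound: 4.5 µM final, single dose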
M1 antag confirm = confirmation of rat M1 muscarinic receptor antagonists. 1,700 compounds, 43% hits. CHO-M1 cells, Fluo-4 calcium, ACh EC80 antagonism; stronger effect = lower value. shares compounds with M1 antag. calcium response (max-min fluorescence) at 10 µM;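 active = calcium response below the same-plate mean of wells given acetylcholine alone at its 80%-effect dose, minus 3 SD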
mGluR4 antag = mGluR4 (human) activity, M1 antagonist secondary assay. 1,700 compounds, 0.9% hits. shares compounds with M1 antag. fluorescence response (max-min) at 10 µM. CHO-mGluR4 calcium flux, Fluo-4 fluorescence, glutamate EC80; stronger effect = lower value;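 active = fluorescence response below the plate's average for near-maximal glutamate wells, less 3 SD of those wells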;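 note: raw unnormalized fluorescence span taken in the window right after glutamate addition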
A number is an active result; i = inactive; nt = not tested or not shown. The list is not random: actives were taken first. Their share in the collection is about 11%.

SMILES	M1 ag	S1P1 ag-PAM	M1 antag	D1 mod	S1P3 ag	M1 antag confirm	mGluR4 antag
c1ccc2c(c1)[nH]c1c(N3CCCC3)ncnc12	i	i	-5.41	i	i	405	i
CC(C)=CC/C=C1\CCC(C(=O)O)C(C(=O)O)C1 (stereo not given)	i	i	-13.8	i	i	i	i
CCN(CC)C(=O)CSc1nc2ccc(NC(=O)CSc3nccn3C)cc2s1	i	i	i	i	i	nt	nt
O=c1c2ccccc2nnn1CSc1nnc(C2COc3ccccc3O2)n1-c1ccccc1 (stereo not given)	i	i	-2.35	i	9.0	i	159
COc1ccc(CNC(=O)CN(CC2CCCO2)C(=O)CNS(=O)(=O)c2ccc(F)cc2)cc1 (stereo not given)	i	i	i	i	i	nt	nt
COCCn1c(-c2cc(OC)c(OC)c(OC)c2)nc2oc3ccccc3c(=O)c2c1=O	i	i	i	i	i	nt	nt
O=C(NC(=O)c1ccccc1)NC1(C(F)(F)F)OCCO1	i	nt	-18.8	i	i	i	i
Cc1ccc2[nH]c3c(c2c1)CN(C(=O)CN1CCSCC1)CC3	i	i	-3.07	i	i	i	i
COc1ccc(C(C)(C)C)cc1NC(=O)Nc1ccc2c(c1)OCO2	i	i	i	i	i	nt	nt
COC(=O)[C@H](C)NC(=O)NCc1ccco1	i	i	-4.26	i	i	i	i
CCN(CC)S(=O)(=O)c1cccc(C(=O)OCC(=O)N2CC(=O)Nc3ccccc32)c1	i	i	i	i	i	nt	nt
Cc1ccc(C(C(=O)NC2CCCC2)N2CCCCC2)cc1 (stereo not given)	i	i	-3.45	i	i	468	i
CCOC(=O)N1CCC(NS(=O)(=O)c2ccc3c(c2)C(C)(C)C(=O)N3C)CC1	i	i	-16.6	i	i	i	i
Cc1cc(C(=O)CSc2nnnn2C)c(C)n1-c1ccc2c(c1)OCCO2	i	i	-2.76	i	i	435	i
O=C(Nc1ccc2c(c1)OCCO2)C1CCC1	i	i	i	i	i	nt	nt
CCn1ncc2c(OCc3ccc(C#N)cc3)cc(C)nc21	i	i	i	i	i	nt	nt
O=C(CCN1CCc2ccccc2C1)Nc1cccc(F)c1	i	nt	-1	i	i	i	i
O=S(=O)(Cc1ccccc1Cl)N1CCCCC1	i	i	i	nt	i	nt	nt
CN(C)C(CNC(=O)c1cccc(S(=O)(=O)N2CC3(C)CC2CC(C)(C)C3)c1)c1ccco1 (stereo not given)	i	i	-3.29	i	i	517	i
COc1ccccc1C1C(C(C)=O)=C(O)C(=O)N1CCc1ccccc1 (stereo not given)	i	i	i	i	i	nt	nt
CCC1CCCCN1C(=O)N[C@@H](Cc1ccccc1)C(=O)O (stereo not given in full)	i	i	i	i	i	nt	nt
COc1cc(-c2nnc(-c3ccc(S(=O)(=O)c4ccccc4)cc3)o2)cc(OC)c1OC	i	i	i	i	i	nt	nt
Cc1ccccc1CS(=O)(=O)CCC(=O)N1CCN(c2ccc(N3CCOCC3)nn2)CC1	i	nt	i	i	nt	nt	nt
COc1cccc(NC(=O)CSc2nnc(-c3cc(C)n(-c4ccccc4)c3C)o2)c1	i	i	-2.6	i	i	i	i
CCNC(=O)CSc1nc2cc(OC)c(OC)cc2c(=O)n1CCC1=CCCCC1	i	i	i	i	i	nt	nt
SMILES	M1 ag	S1P1 ag-PAM	M1 antag	D1 mod	S1P3 ag	M1 antag confirm	mGluR4 antag
CCn1cc(C2=NOC(C(=O)Nc3cc(C)nn3-c3ccccc3)C2)c(C)n1 (stereo not given)	i	i	i	i	i	nt	nt
CCn1c(SCC(=O)Nc2cccc(C)c2)nc2c(c1=O)SC(C)C2 (stereo not given)	i	i	i	i	i	nt	nt
CCOc1ccc(C(C)=O)cc1CSc1nnc(-c2cccs2)n1CC1CCCO1 (stereo not given)	i	i	i	i	i	nt	nt
CCOC(=O)c1ccc(N2C(=O)CC(N3CCN(C/C=C/c4ccccc4)CC3)C2=O)cc1 (stereo not given)	i	i	-3.8	i	i	494	i
CCN1CCN(C(=O)c2oc(=O)c3ccccc3c2-c2ccc(C)cc2)CC1	i	i	-1.84	i	i	320	i
Cc1ccccc1OCCN1C(=O)NC2(CCc3ccccc32)C1=O (stereo not given)	i	i	i	i	i	nt	nt
CCCCOCCCNC(=O)Cc1ccccc1OC	i	i	i	i	i	nt	nt
CC(=O)OC1c2ccccc2C(=O)N1Cc1ccccc1Cl (stereo not given)	i	i	i	i	i	nt	nt
O=c1[nH]c(=O)n(CCO)c2nnn(Cc3ccccc3)c12	i	i	-3.3	nt	i	i	i
Cc1ccc(C(C(=O)NC2CCCCC2)N2CCCC2)cc1 (stereo not given)	i	nt	-3.82	i	nt	461	i
CC(=O)C1=C(N2CCCCC2)CCC1=O	i	i	i	i	i	nt	nt
CCCOC(=O)c1ccc(OCC(O)CN2CCN(C(=O)c3ccccc3)CC2)cc1 (stereo not given)	i	i	-2.04	i	i	i	i
Cn1c(C(=O)NCCN2CCCCCC2)cc2c(=O)n(C)c3ccccc3c21	i	i	-3.7	i	i	430	i
O=C(CN1CCCC1)Nc1ccc(NC(=O)Nc2ccccc2Cl)cc1	i	i	-1.7	i	i	i	i
N#Cc1nc(COc2ccccc2)oc1NCCN1CCOCC1	i	nt	i	i	nt	nt	nt
C=C(C)C1CC=C(CN2CCC(C(=O)OCC)CC2)CC1 (stereo not given)	i	i	-3.73	i	i	422	i
Cc1cc(N2CCC(N(C)C3CCCC3)CC2)nc2cc(O)ccc12	i	i	-0.69	nt	i	579	i
CC(C)N(CCCNC(=O)C1CCN(S(=O)(=O)N2CCOCC2)CC1)Cc1ccccc1	i	i	-3.75	i	i	i	i
CCCCCCN=CC1=C(O)C(C(=O)OC)C(C)(C)CC1=O (stereo not given)	i	nt	i	i	nt	nt	nt
COC(=O)c1ccc(CSc2nccn2C)cc1	i	nt	i	i	i	nt	nt
CCN(C(=O)Cc1c(C(=O)O)[nH]c2ccccc12)c1cc(OC)ccc1OC	i	nt	-2.24	i	nt	i	i
Cc1ccc2[nH]c(=O)c(CN(CCN3CCOCC3)C(=O)Nc3ccccc3F)cc2c1	i	i	i	i	i	nt	nt
O=C(c1ccccc1Br)N1CCN(c2ccccc2)CC1	i	i	i	i	i	nt	nt
CCN(CC)S(=O)(=O)c1cccc2c(N(C)C)cccc12	i	i	i	i	i	nt	nt
CN(CCC#N)CC(=O)Nc1ccc(NC(=O)CN(C)CCC#N)cc1	i	i	-13.5	nt	i	i	i
CCOc1ccccc1N1Cc2cc(C)c(C)cc2C1	i	i	-1.53	i	i	i	i
O=C(Nc1ccc2c(c1)OCO2)OCc1ccccc1	i	nt	i	i	i	nt	nt
O=C(CN1CCOCC1)Nc1ccccc1-c1ccccc1	i	i	i	i	i	nt	nt
